Assay results collected from several papers.
Protocols differ between the studies behind these lines.
ABL1 M351T: Tyrosine-protein kinase ABL1 (ABL1, Homo sapiens, UniProt P00519, M351T)
ABL1: Tyrosine-protein kinase ABL1 (ABL1, Homo sapiens, UniProt P00519)
ABL1 T315I non-phosphorylated: Tyrosine-protein kinase ABL1, non-phosphorylated (ABL1, Homo sapiens, UniProt P00519, T315I)
ABL1 M351T phosphorylated: Tyrosine-protein kinase ABL1, phosphorylated (ABL1, Homo sapiens, UniProt P00519, M351T)
ABL1 phosphorylated: Tyrosine-protein kinase ABL1, phosphorylated (ABL1, Homo sapiens, UniProt P00519)
ABL1 T315I: Tyrosine-protein kinase ABL1 (ABL1, Homo sapiens, UniProt P00519, T315I)

SMILES | target | assay | setting | measurement | value
CCCOc1ccc(OC)c(F)c1C(=O)c1ccc(C(=O)N[C@@H]2CNC[C@H]2NC(=O)c2ccc3[nH]ncc3c2)cc1 | ABL1 M351T | enzyme activity, inhibitor | 10 µM | remaining activity | 113%
Cc1ccc(C(=O)NCc2ccsc2)cc1C#Cc1cn(C(C)C)c2ncnc(N)c12 | ABL1 | enzyme activity, inhibitor | 1 µM | activity vs control | 1%
COc1cc2nccc(Oc3ccc(NC(=O)Nc4ccc(F)cc4F)c(F)c3)c2cc1OC | ABL1 | thermal stability, DSF | 10 µM | ΔTm | > 10 °C
COc1cc(-c2cc(-c3ccc(N4CCNCC4)cc3)cnc2N)cc(OC)c1OC | ABL1 M351T | enzyme activity, inhibitor | 0.1 µM | inhibition | 86%
Nc1ncnc2occ(-c3ccc(NC(=O)Nc4cc(C(F)(F)F)ccc4F)cc3)c12 | ABL1 T315I non-phosphorylated | cell-free assay, inhibitor | 20 µM | remaining signal | 0%
CCCOc1ccc([C@H]2[C@H](C(=O)O)[C@@H](c3ccc4c(c3)OCO4)CN2CC(=O)Nc2c(CC)cccc2CC)cc1 | Tyrosine-protein kinase ABL1, non-phosphorylated (ABL1, Homo sapiens, UniProt P00519, F317L) | cell-free assay, competition with immobilised ligand | 1 µM | remaining binding | 62%
Cc1ccc(NC(=O)c2ccc(C)c(C(F)(F)F)c2)cc1C#Cc1nn(C2CCC(O)CC2)c2ncnc(N)c12 (stereo not shown) | ABL1 | cell-free assay | 10 µM | remaining signal | -3%
CC(=O)Nc1c(C(C)=O)c(=O)n(C)c2nc(-c3ccc(Cl)cc3Cl)c(-c3ccc(Cl)cc3)cc12 | Tyrosine-protein kinase ABL1, non-phosphorylated (ABL1, Homo sapiens, UniProt P00519, F317I) | binding, competition with immobilised ligand | 1 µM | remaining binding | 77%
COc1ccc(COc2ccc(Cc3cnc(N)nc3N)cc2OC)cc1 | ABL1 | cell-free assay | 0.5 µM | remaining signal | 102%
CN(c1ccnc(CNc2nc(Nc3ccc4c(c3)CC(=O)N4)ncc2C(F)(F)F)n1)S(C)(=O)=O | ABL1 M351T phosphorylated | cell-free assay, competition with immobilised ligand | 1 µM | remaining binding | 62%
c1nc2c(Nc3ccc4c(c3)OCCO4)nc(Nc3ccc4c(c3)OCCO4)nc2[nH]1 | ABL1 phosphorylated | binding, competition with immobilised ligand | 10 µM | binding vs control | 1.2%
N[C@@H]1CCN(c2nccc(-c3cnn4ncccc34)n2)C1 | ABL1 phosphorylated | binding | 1 µM | remaining binding | 95%
Cc1cc(NC(=O)c2cccc3cc(-c4cccc5[nH]nc(N)c45)ccc23)ccc1F | ABL1 M351T | enzyme activity, inhibitor | 0.1 µM | activity vs control | 89%
COc1cc2ncnc(Nc3ccc(Oc4ccccc4)cc3C)c2cc1OC | Tyrosine-protein kinase ABL1 (ABL1, Homo sapiens, UniProt P00519, E255K) | enzyme activity, inhibitor | 1 µM | inhibition | 5%
C[C@@]1(Cc2ccc(C#N)cc2)C(=O)N(c2cc(Cl)cc(Cl)c2)c2ncc(C(=O)NC3(c4nc(C5CCC5)no4)CC3)n21 | ABL1 T315I non-phosphorylated | cell-free assay, competition with immobilised ligand | 1 µM | remaining binding | 100%
N#CCCc1ccc2c(c1)-c1[nH]c3ccc([N+](=O)[O-])cc3c1CC(=O)N2 | ABL1 | cell-free assay | 0.5 µM | remaining signal | 47.8%
Cc1cnc(NC2CCOCC2)nc1-n1cnc(C(=O)NC(CN)c2cc(F)cc(Cl)c2)c1 (stereo not shown) | ABL1 T315I | enzyme activity, inhibitor, radiometric | 1 µM | remaining activity | 115%
Cc1noc([C@H]2C[C@@H](c3ccc(C(F)(F)F)cc3)CN(C(=O)N3CCS(=O)(=O)C3)C2)n1 | Tyrosine-protein kinase ABL1, phosphorylated (ABL1, Homo sapiens, UniProt P00519, E255K) | binding, competition with immobilised ligand | 1 µM | remaining binding | 100%
CCOC(=O)c1c(C)[nH]c(/C=C2\C(=O)Nc3ccccc32)c1C | ABL1 | cell-free assay | 0.5 µM | remaining signal | 95.4%
N#Cc1ccc(Nc2ccc3[nH]c(=O)[nH]c3c2)c(Cl)c1 | Tyrosine-protein kinase ABL1, phosphorylated (ABL1, Homo sapiens, UniProt P00519, H396P) | cell-free assay, competition with immobilised ligand | 1 µM | remaining binding | 95%
CNc1cccc2cc(C(=O)Nc3ccc(C(=O)O)cc3)c(=O)[nH]c12 | ABL1 T315I | enzyme activity, inhibitor | 10 µM | inhibition | 1.3%
COCCOc1nc(-c2ccc(Cl)nc2)nc2c1CN(C(=O)c1ncn3ccccc13)CC2 | Tyrosine-protein kinase ABL1, phosphorylated (ABL1, Homo sapiens, UniProt P00519, T315I) | cell-free assay, competition with immobilised ligand | 0.1 µM | remaining binding | 100%
COc1cc2c(N3CCN(C(=O)Nc4ccc(OC(C)C)cc4)CC3)ncnc2cc1OCCCN1CCCCC1 | ABL1 | cell-free assay | 0.5 µM | remaining signal | 104%
COc1ccc2c(c1)O[C@H](c1ccc(OC)c(OC)c1)C[C@@H]2NC(=O)C1(c2ccc3c(c2)OC(F)(F)O3)CC1 | ABL1 M351T phosphorylated | cell-free assay, competition with immobilised ligand | 1 µM | remaining binding | 88%
COc1cc2ncnc(Nc3ccc(Oc4ccccc4)c(C)c3C)c2cc1OC | ABL1 T315I | enzyme activity, inhibitor | 1 µM | inhibition | 8%
